Experiments:
[1] = LC-MS/MS detection of ETC and ETC-nucleotides in tumor and liver tissue; assay type: in vivo, NMRI:nu/nu female mice; settings: 2 h after administration
Method in brief: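 Subcutaneous HT-29 xenografts were grown in female NMRI nude mice. Tumour and liver were taken 2 h after prodrug administration. ETC and its nucleotides were quantified by LC-MS/MS in MRM mode (transition 268.2/112.2).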

[2] = In vivo toxicity in HT-29 xenograft mice; parameters: species or system NMRI:nu/nu female mice; settings: i.v. and oral treatment
[3] = HPLC analysis of extracellular cleavage of prodrugs to nucleosides in the medium; assay type: in vitro ADME; settings: after 24 h incubation with 100 µM prodrug
Method in brief: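 Cells were exposed to prodrug for 24 h. Medium above the cells was sampled after centrifugation, deproteinized with TCA and neutralized, then analysed by HPLC-UV for parent drug, FdUrd and ETC. Means of 3–5 independent experiments ± SEM.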

HT-29 xenograft = test: In vivo antitumor effect in human HT-29 xenograft model; parameters: species or system NMRI:nu/nu female mice; settings: or., 40 mg/kg/inj
Method in brief: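 5-FU-resistant human HT-29 colon carcinoma cells were implanted subcutaneously in female nude mice. Dosing began at palpable tumour size on a q4dx3 schedule. Tumour volumes of treated mice (T) were compared with PBS-treated controls (C). Animals were killed once tumours exceeded 1 cm3.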

[4] = molecular target: thymidylate synthase (TS) in intact FM3A/0 cells (Mus musculus, UniProt P07607); test: TS in situ activity assay; assay type: cell-based, murine; settings: 24 h exposure to 0.5 µM
Chain of thymidylate synthase (TS) in intact FM3A/0 cells (P07607 whole entry): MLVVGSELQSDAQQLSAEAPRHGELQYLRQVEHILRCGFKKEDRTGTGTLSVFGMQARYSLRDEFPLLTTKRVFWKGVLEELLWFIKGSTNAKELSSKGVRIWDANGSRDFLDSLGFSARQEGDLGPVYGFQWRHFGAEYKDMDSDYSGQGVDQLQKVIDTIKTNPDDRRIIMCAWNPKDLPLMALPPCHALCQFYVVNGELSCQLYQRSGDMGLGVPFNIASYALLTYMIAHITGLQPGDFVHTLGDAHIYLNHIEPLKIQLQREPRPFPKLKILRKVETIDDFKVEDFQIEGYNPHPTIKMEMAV

Row | SMILES | ETC and ETC-nucleotide accumulation in liver tissue [1] | ETC-nucleoside and ETC-nucleotide accumulation in tumor tissue ([1]; HT-29 xenograft) | haematological side effects [2] | parent drug still present in the medium [3] | Evaluation (in vivo activity) (HT-29 xenograft) | inhibition of thymidylate synthase (TS) in situ [4]
1 | C#C[C@@]1(O)[C@@H](COP(=O)(O)OC[C@H]2O[C@@H](n3cc(F)c(=O)[nH]c3=O)C[C@@H]2O)O[C@@H](n2ccc(N)nc2=O)[C@@H]1O [ETC-FdUrd, 3′-C-Ethynylcytidylyl-(5′➔5′)-5-fluoro-2′-deoxyuridine] | accumulated in the liver tissue | accumulated to a high extent in the tumor tissue | did not result in any haematological side effects | More than 60% | orally active | 
2 | O=c1[nH]c(=O)n([C@H]2C[C@H](O)[C@@H](CO)O2)cc1F [FdUrd, 5-fluoro-2′-deoxyuridine] |  |  |  |  |  | inhibited almost completely
